Here are results for 19 compounds from publication PMC6261781 (Cell chemical biology, 2018).

The term CC50 denotes the concentration at which the toxic effect on the cells reaches its halfway point. Usually IC50 stands for the point on the concentration scale where inhibition reaches its midpoint.

Where a name gives a salt, the structure may show the parent alone.

In data set [1] the test system is MT-4 cells. Description: in vitro. The class given is cell-based, human. The conditions noted are these: for S.I. with (CC50/IC50^WT): CC50 in MT-4 / IC50 against HIV-1^WT.
A short description of data set [2]: in vitro. The class given is cell-based, human. The conditions noted are these: human.
Data set [3] concerns HIV-1EFdA^R. Description: p24 assay using MT-4 cells. The conditions noted are these: for Activity against HIV-1EFdA^R (in words) / Fold change of IC50 against HIV-1EFdA^R compared with HIV-1^WT: p24 assay, MT-4 cells; for Activity against HIV-1EFdA^R (in words): concentrations up to 1 μM; for IC50: Human immunodeficiency virus 1, MT4, read-out: IC50 against HIV-1EFdA^R. The class given is cell-based. The method in brief:
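MT-4 cells (RPMI 1640, 10% FCS, 37°C, 5% CO2) infected with a recombinant HIV-1NL4-3-based clone and cultured 5 days with test compound. Supernatant p24 was measured by chemiluminescent enzyme immunoassay, and signal (cps) was converted to ng/ml against a 2-fold serial-dilution p24 standard curve. Run in triplicate in two or three independent experiments; IC50 was calculated per experiment and averaged.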

Data set [4] has as its system HIV-1^67-75. Description: Anti-HIV-1 MTT assay in MT-4 cells. The class given is cell-based. Background: Tetrazolium assays rely on reduction of a dye to a coloured formazan, in cell work by metabolically active cells.
Data set [5] relates to HIV-1^WT. Description: Anti-HIV-1 MTT assay. The class given is cell-based. The conditions noted are these: read-out: Anti-HIV-1 IC50 against HIV-1^WT, MT-4 cells, mean ± 1 S.D.
In data set [6] the test system is HIV-1^M184V. The conditions noted are these: ref Kawamoto et al., 2008; Maeda et al., 2014; cited from earlier work.
The test system of data set [7] is HIV-1 with I142V, T165R, and M184V in RT. The conditions noted are these: ref Kawamoto et al., 2008; cited from earlier work.
Data set [8] deals with HBV. The conditions noted are these: ref Takamatsu et al., 2015; cited from earlier work.
For data set [9] the following is noted: 10-mg single dose in humans; ref Grobler et al., CROI. Abstr. 98, 2016; cited from earlier work.
For data set [10], the system named is HIV-1^K65R. Description: Anti-HIV-1 MTT assay in MT-4 cells. The class given is cell-based.
Data set [11] has as its system HIV-1^T215F. Description: Anti-HIV-1 MTT assay in MT-4 cells. The class given is cell-based.
Data set [12] deals with HIV-1^M184V. Description: Anti-HIV-1 MTT assay in MT-4 cells. The class given is cell-based.
The subject of data set [13] is HIV-1. The conditions noted are these: ref Takamatsu et al., 2015; cited from earlier work.
The conditions of data set [14]: ref Nakata et al., 2007; cited from earlier work.

On to `C#C[C@]1(CO)O[C@@H](n2cnc3c(=O)[nH]c(N)nc32)C[C@@H]1O` [EdG, 4′-ethynyl-2′-deoxyguanosine], for which, in [1], the “S.I. with (CC50/IC50^WT)” value was 4,350. Further, the CC50 in data set [2] came out at 7 µM. Also, the “Activity against HIV-1EFdA^R (in words)” value in data set [3] is “favorable activity”.

With `Nc1nc(N)c2ncn([C@H]3C[C@H](O)[C@](CO)(CF)O3)c2n1` [FMAdA, 4′-fluoromethyl-2-amino-2′-deoxyadenosine], the “S.I. with (CC50/IC50^WT)” value in [1] was 7,400. The compound further gave a CC50 in [2] of 22.2 ± 4.1 µM.

As to `CC[C@]1(CO)O[C@@H](n2cnc3c(N)nc(N)nc32)C[C@@H]1O` [EtAdA, 4′-ethyl-2-amino-2′-deoxyadenosine], the “S.I. with (CC50/IC50^WT)” value in [1] is on record as 4,030. Besides, in [2], the half-maximal cytotoxic concentration (CC50) came out at 35.9 ± 3.1 µM.

`CC[C@]1(CO)O[C@@H](n2cnc3c(O)nc(N)nc32)C[C@@H]1O` [EtdG, 4′-ethyl-2′-deoxyguanosine]: the “S.I. with (CC50/IC50^WT)” value in [1] is reported as 8,390. In data set [2], this compound returned a cytotoxic concentration (CC50) of 47 ± 3.2 µM.

For `Nc1nc(NC2CC2)c2ncn([C@H]3C=C[C@@H](CO)C3)c2n1` [ABC, abacavir, reference compound], the IC50 in [4] (Human immunodeficiency virus 1, MT4, read-out: IC50 against HIV-1^67-75) is greater than 1 µM; in [5], 0.263 ± 0.0076 µM. For the same compound, the “S.I. with (CC50/IC50^WT)” value in data set [1] is greater than 380. Moreover, the 50% cytotoxic concentration (CC50) in data set [2] is greater than 100 µM.

In the case of `C#C[C@]1(CO)O[C@@H](n2cnc3c(N)nc(F)nc32)C[C@@H]1O` [EFdA, 4′-ethynyl-2-fluoro-2′-deoxyadenosine], the “Fold decrease in activity against HIV-1^M184V (previous observation)” value in data set [6] was ~ 6 fold. For the same compound, in data set [7], the “Resistance, fold change compared with HIV-1^WT” value is 22 fold. The “S.I. with (CC50/IC50^WT)” value in data set [1] is listed as 64,000. The compound further came in with a half-maximal cytotoxic concentration (CC50) in data set [2] of 19.2 ± 6 µM. The “Anti-HBV activity (in words)” value in data set [8] is reported as “minor anti-HBV activity”. In addition, in data set [3], the IC50 came out at 0.042 µM, the “Fold change of IC50 against HIV-1EFdA^R compared with HIV-1^WT” value was found to be 52 fold and the “Activity against HIV-1EFdA^R (in words)” value is reported as “favorable activity”. Further, the “Time with concentrations exceeding projected efficacious concentrations” value in data set [9] is “at least 7 days”.

With `C=C[C@]1(CO)O[C@@H](n2cnc3c(N)nc(N)nc32)C[C@@H]1O` [VAdA, 4′-vinyl-2-amino-2′-deoxyadenosine], the “S.I. with (CC50/IC50^WT)” value in [1] is on record as 4,790. Moreover, the half-maximal cytotoxic concentration (CC50) in [2] worked out at 20.6 ± 3.2 µM. Also, in [3], the IC50 was determined as 0.804 µM and the “Fold change of IC50 against HIV-1EFdA^R compared with HIV-1^WT” value came out at 190 fold.

`Nc1ccn([C@H]2C[C@H](O)[C@](CO)(CF)O2)c(=O)n1` [FMdC, 4′-fluoromethyl-2′-deoxycytidine]: in [1], the “S.I. with (CC50/IC50^WT)” value was 120. In data set [2], this compound returned a 50% cytotoxic concentration (CC50) of 4 µM.

Take `C[C@]1(CO)O[C@@H](n2cnc3c(O)nc(N)nc32)C[C@@H]1O` [MdG, 4′-methyl-2′-deoxyguanosine]: the “S.I. with (CC50/IC50^WT)” value in [1] was determined as 25. This compound also showed a CC50 in data set [2] of 4.6 ± 0.6 µM.

Take `Cc1cn(C2CC(O)C(C#N)(CO)O2)c(=O)[nH]c1=O` (stereo not shown) [CdT, 4′-cyano-2′-deoxythymidine]: the “Fold change of IC50 against HIV-1^K65R compared with HIV-1^WT (in parentheses)” value in data set [10] is listed as 0.2 fold. The “Fold change of IC50 against HIV-1^67-75 compared with HIV-1^WT (in parentheses)” value in data set [4] (MT-4 cells, MTT assay) amounted to 0.9 fold. Besides, the “S.I. with (CC50/IC50^WT)” value in data set [1] is given as > 1,100. For the same compound, in data set [1] (read-out: CC50 in MT-4, MT-4 cells, 7 days of culture), the half-maximal cytotoxic concentration (CC50) is greater than 10 µM. The “Fold change of IC50 against HIV-1^T215F compared with HIV-1^WT (in parentheses)” value in data set [11] is on record as 0.3 fold. Also, the concentration for half-maximal inhibition (IC50) turned out to be 0.003 µM in [11] (read-out: Anti-HIV-1 IC50 against HIV-1^T215F), 0.0091 ± 0.0073 µM in data set [5] and 0.0117 ± 0.0024 µM in [12] (read-out: Anti-HIV-1 IC50 against HIV-1^M184V). Further, the “Activity against HIV-1EFdA^R (in words)” value in [3] was “favorable activity”. Further, the “Fold change of IC50 against HIV-1^M184V compared with HIV-1^WT (in parentheses)” value in [12] was found to be 1.3 fold.

On to `N#C[C@]1(CO)O[C@@H](n2cnc3c(N)nc(N)nc32)C[C@@H]1O` [CAdA, 4′-cyano-2-amino-2′-deoxyadenosine], for which the “S.I. with (CC50/IC50^WT)” value in [1] is reported as 17,500. In [2], this compound registered a cytotoxic concentration (CC50) of 3.5 ± 1.2 µM. For the same compound, the “Anti-HBV activity (in words)” value in [8] is on record as “sub nano molar”. The “Anti-HIV-1 activity (in words)” value in data set [13] is reported as “sub nano molar”. Also, the “Activity against HIV-1EFdA^R (in words)” value in data set [3] is listed as “favorable activity”.

`N#C[C@]1(CO)O[C@@H](n2cnc3c(=O)[nH]c(N)nc32)C[C@@H]1O` [CdG, reference compound]: the “Anti-HBV activity (in words)” value in data set [8] is “sub nano molar”. In [13], the “Anti-HIV-1 activity (in words)” value is recorded as “sub nano molar”.

For `Cc1cn([C@H]2C[C@H](N=[N+]=[N-])[C@@H](CO)O2)c(=O)[nH]c1=O` [AZT, zidovudine, reference compound], the “S.I. with (CC50/IC50^WT)” value in [1] is on record as > 2,670. Moreover, the CC50 in [2] is greater than 100 µM. For the same compound, the concentration for half-maximal inhibition (IC50) in [5] was determined as 0.0374 ± 0.0075 µM.

Consider `CC(C)OC(=O)OCOP(=O)(CO[C@H](C)Cn1cnc2c(N)ncnc21)OCOC(=O)OC(C)C` [TDF, tenofovir disoproxil fumarate, reference compound], for which the “S.I. with (CC50/IC50^WT)” value in data set [1] is on record as 190. In data set [2], this compound showed a CC50 of 39.4 ± 7.3 µM. Also, the IC50 in data set [5] is 0.204 ± 0.127 µM.

As to `C[C@]1(CO)O[C@@H](n2cnc3c(N)nc(N)nc32)C[C@@H]1O` [MAdA, 4′-methyl-2-amino-2′-deoxyadenosine], in data set [1], the “S.I. with (CC50/IC50^WT)” value was determined as 15. In data set [2], the 50% cytotoxic concentration (CC50) amounted to 4 ± 0.3 µM.

For the compound `C#C[C@]1(CO)O[C@@H](n2ccc(N)nc2=O)C[C@@H]1O` [EdC, 4′-ethynyl-2′-deoxycytidine], the “Activity against HIV-1EFdA^R (in words)” value in data set [3] is listed as “favorable activity”.

As to `Nc1nc(F)nc2c1ncn2[C@H]1C[C@H](O)[C@](CO)(CF)O1` [FMFdA, 4′-fluoromethyl-2-fluoro-2′-deoxyadenosine], the “S.I. with (CC50/IC50^WT)” value in [1] is on record as 260. The compound further came in with a 50% cytotoxic concentration (CC50) in data set [2] of 6.6 ± 0.5 µM.

As for `CNc1nc(N)nc2c1ncn2[C@H]1C[C@H](O)[C@](CO)(CF)O1` [FMAMdA, 4′-fluoromethyl-2-amino-N6-methyl-2′-deoxyadenosine], in [1], the “S.I. with (CC50/IC50^WT)” value is greater than 600. In addition, the cytotoxic concentration (CC50) in [2] was greater than 100 µM.

Consider `C#C[C@]1(COP(=O)(O)OP(=O)(O)OP(=O)(O)O)O[C@@H](n2cnc3c(N)nc(F)nc32)C[C@@H]1O` [EFdA-TP, EFdA-triphosphate], for which the Intracellular half-life in [14] is reported as no less than 17 h.
